Screening results from PubChem BioAssay.
DENV2 CPE rescue: inhibitors of DENV2 cytopathic effect, primary screen, cell-based, plate reader, single concentration; CPE inhibition, % at 9.99 µM; DENV2-infected cells, cytopathic effect rescue; AID 651640, 2012; actives 1.7% (n = 350,000); in the data active means CPE inhibition above about 20%, passing the limit was not always enough; inconclusive means no clear call, values can overlap the other calls; tested in BHK-21 cells
SIRT5 block: SIRT5 desuccinylase inhibitors, primary screen, biochemical, fluorescence imaging, single point, set 5. actives 1.1% (n = 330,000). inhibition, % at 15 µM. Purified SirT5, succinyl-peptide AMC, trypsin-coupled fluorescence. NAD-dependent protein deacylase sirtuin-5, mitochondrial (Homo sapiens), Q9NXA8; in the data active means inhibition above about 15%; inconclusive means no clear call, values can overlap the other calls
E-selectin induc: E-selectin induction in HUVECs, primary screen, imaging, HUVEC, immunofluorescence imaging, single point. activation, % at 7.58 µM. actives 0.37% (n = 260,000). P16581. normalized: neutral wells 0, TNF-alpha wells 100. AID 686992, 2013;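 active means mean E-selectin-positive cell signal at least 10% of the positive control, reached in at least 60% of replicates, without over 20% cell loss; inconclusive means no rule given, readout overlaps actives, possibly toxicity-flagged; inactive means the rest, including those meeting only one limit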
Target sequence (P16581 whole entry, looked up): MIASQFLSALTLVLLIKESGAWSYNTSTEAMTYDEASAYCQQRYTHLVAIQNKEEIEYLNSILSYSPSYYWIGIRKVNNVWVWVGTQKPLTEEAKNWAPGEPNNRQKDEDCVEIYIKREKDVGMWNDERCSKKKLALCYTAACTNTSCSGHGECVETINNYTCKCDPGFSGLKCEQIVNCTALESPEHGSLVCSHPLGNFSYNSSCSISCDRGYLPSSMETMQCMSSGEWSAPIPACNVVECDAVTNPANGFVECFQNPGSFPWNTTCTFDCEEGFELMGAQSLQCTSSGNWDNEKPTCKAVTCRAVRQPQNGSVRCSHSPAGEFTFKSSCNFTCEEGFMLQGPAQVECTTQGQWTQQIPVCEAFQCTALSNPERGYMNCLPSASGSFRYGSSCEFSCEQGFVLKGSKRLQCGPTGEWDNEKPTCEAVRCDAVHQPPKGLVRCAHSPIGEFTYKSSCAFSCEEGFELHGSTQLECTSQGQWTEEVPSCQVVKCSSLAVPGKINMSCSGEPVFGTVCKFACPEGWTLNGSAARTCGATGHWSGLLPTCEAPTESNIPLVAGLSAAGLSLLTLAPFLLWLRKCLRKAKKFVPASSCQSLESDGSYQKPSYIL
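Test system – human umbilical vein endothelial cells (HUVEC), E-selectin induction · Input – 3,000 HUVEC seeded per well · Buffer or medium – EGM-2, gelatin · Compound dosing – single-point compound dose · Detection – immunofluorescence imaging · Measure – percent E-selectin-positive cells · Controls – TNF-alpha high, DMSO low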
Numbers stand for hits; . = inactive; ? = inconclusive; / = no result given. The list is not random: actives were taken first. Their share in the collection is about 2.9%.

SMILES	DENV2 CPE rescue	SIRT5 block	E-selectin induc
COCC(=O)N1CC2(CN(C(=O)CN3CCOCC3)C2)c2c([nH]c3cc(OC)ccc23)[C@H]1CO	.	.	.
CCc1ccc(N2CC(C(=O)N3CCN(c4ccccn4)CC3)CC2=O)cc1 (centres undefined)	.	.	/
CC(=O)Nc1ccc(CNc2nc(NC(C)C)nc3ccsc23)cc1	.	/	.
C[C@@H]1CN([C@H](C)CO)C(=O)c2cc(NS(=O)(=O)c3ccc(F)cc3)ccc2O[C@@H](C)CCCCO[C@@H]1CN(C)C(=O)c1ccccc1	.	.	.
CCCC(=O)Nc1ccc2c(c1)C(=O)N(C)[C@@H]1CC[C@@H](CC(=O)NCCCN(C)C)O[C@H]1CO2	.	.	.
Nc1[nH]c(C(=O)c2ccc(Br)cc2)c(-c2ccncc2)c1C(=O)NCCc1c[nH]c2ccccc12	20.2	.	.
CCOC(=O)C1CCCN(c2c(N3CCOCC3)c(=O)c2=O)C1 (centres undefined)	45.6	.	.
O=C(CCN1C(=O)/C(=C/c2ccccc2Cl)SC1=S)Nc1ccccc1C(=O)O	.	17.8	/
C[C@@H](O)C#Cc1ccc2c(c1)O[C@@H](CN(C)Cc1ccc(-c3ccccc3)cc1)[C@@H](C)CN([C@@H](C)CO)S2(=O)=O	.	.	.
O=C(C[C@H]1C[C@@H]2c3cc(NC(=O)NC4CCCC4)ccc3O[C@@H]2[C@@H](CO)O1)NC1CCCC1	.	.	.
O=C(NCC(c1ccco1)N1CCOCC1)c1ccc(F)cc1 (centres undefined)	.	.	.
COc1ccc(CCNC(=O)CCCn2c(=O)c3cccn3c3cccnc32)c(OC)c1	.	.	/
Cc1nnc2c(NC3CCCC3)nc3ccccc3n12	.	.	.
C[C@H]1CN([C@@H](C)CO)C(=O)Cc2cc(N(C)C)ccc2O[C@H]1CN(C)S(=O)(=O)c1ccc(Cl)cc1	.	.	/
CC(C)C#Cc1cnc2c(c1)C(=O)N([C@@H](C)CO)C[C@H](C)[C@@H](CN(C)C(=O)Cc1ccccn1)O2	?	16.9	.
Cc1cc(C(=O)NNC(=O)/C=C/c2ccccc2Cl)c(C)o1	.	.	/
O=C(CNC(=O)c1ccccc1)N=Nc1c(O)[nH]c2ccc(Br)cc12	.	.	/
Cc1ccc(-c2nc(C=Nc3ccccc3)c(O)o2)cc1	.	.	.
COc1ccc(S(=O)(=O)Nc2ccc3c(c2)C(=O)N([C@H](C)CO)C[C@@H](C)[C@H](CN(C)Cc2ccc(Oc4ccccc4)cc2)O3)cc1	.	22	.
CCCNC(=O)N1C[C@H](C)[C@H](OC)CN(C)C(=O)c2cc(NS(=O)(=O)CC)ccc2OC[C@@H]1C	.	.	.
C[C@H]1CCCCO[C@@H](CN(C)C(=O)Nc2ccc(F)cc2)[C@@H](C)CN([C@@H](C)CO)C(=O)c2cc(NC(=O)C3CCCCC3)ccc2O1	.	.	.
CC(=O)N1[C@H](C(=O)N(C)C)[C@@H](CO)[C@@H]2Cn3c(ccc(-c4ccccc4F)c3=O)[C@@H]21	34.4	.	.
CCOc1ccc2nc(N/C(N)=N/C(=S)Nc3ccc(C)c(C)c3)nc(C)c2c1	108.1	.	/
C[C@H]1CN([C@@H](C)CO)C(=O)c2cccc(NC(=O)NC3CCCCC3)c2O[C@@H]1CN(C)C(=O)Nc1ccc(F)cc1	.	.	.
Cc1ccc2nc3n(c(=O)c2c1)-c1ccc(Cl)cc1C(=O)NC3CC(C)C (centres undefined)	77	/	.
SMILES	DENV2 CPE rescue	SIRT5 block	E-selectin induc
COc1ccccc1C(NC(=O)C1CCCCC1)c1c(O)ccc2ccccc12 (centres undefined)	.	.	/
O=C(CN1C(=O)/C(=C\c2ccco2)SC1=S)Nc1ccc(O)cc1C(=O)O	.	48.5	.
C[C@H]1CN([C@@H](C)CO)C(=O)CCCn2cc(nn2)CO[C@@H]1CN(C)C(=O)Nc1ccnc(N2CCOCC2)c1	.	.	.
CCc1ccccc1N1CN(Cc2cccnc2)CNC1=S	.	.	.
C[C@@H]1CN([C@@H](C)CO)C(=O)Cc2cc(NC(=O)Cc3cn(C)c4ccccc34)ccc2O[C@@H]1CN(C)Cc1ccc(C(F)(F)F)cc1	77	.	.
C[C@@H]1CN([C@@H](C)CO)S(=O)(=O)c2ccc(C#Cc3ccccc3)cc2O[C@@H]1CN(C)S(=O)(=O)c1ccccc1F	.	.	.
C[C@H](CO)N1C[C@H](C)[C@H](CN(C)Cc2ccccc2C(=O)O)Oc2cc(-c3ccc(F)cc3)ccc2S1(=O)=O	.	.	.
C[C@@H]1CN([C@H](C)CO)C(=O)c2ccccc2-c2ccccc2CO[C@@H]1CN(C)Cc1ccc(Cl)c(Cl)c1	.	.	.
CC(C)(C)NC(=O)/C=C/c1cccs1	.	.	.
CCOC(=O)CSc1c(-c2ccc(Cl)cc2)[nH]c2ccccc12	.	.	.
C[C@@H]1CCCCO[C@H](CN(C)C(=O)Nc2ccc3c(c2)OCO3)[C@H](C)CN([C@H](C)CO)C(=O)c2cc(NC(=O)NC3CCCCC3)ccc2O1	41	/	.
O=C(c1cccc(C(F)(F)F)c1)C1CCCN(C(=O)Cn2cncn2)C1 (centres undefined)	.	.	/
COc1nc(N2CCOCC2)nc(-n2cccc2)n1	/	23	/
C[C@@H]1CCCCO[C@H](CN(C)Cc2ccc(Cl)c(Cl)c2)[C@H](C)CN([C@@H](C)CO)C(=O)c2cc(NC(=O)Nc3ccc(C(F)(F)F)cc3)ccc2O1	.	.	.
O=C(NCc1ccccc1)C(c1ccc(-c2ccccc2)cc1)n1c(=O)c(-c2ccco2)nc2ccccc21 (centres undefined)	.	.	.
CCn1c(=O)c2cc(C(=O)N3CCOCC3)sc2c2ccccc21	.	.	.
Nc1nonc1-n1nnc(C(=O)N/N=C/c2c(F)cccc2Cl)c1-c1ccc2c(c1)OCO2	.	.	/
CN1C(=O)N(CC(=O)N2CCN(S(=O)(=O)/C=C/c3ccccc3)CC2)C(=O)C12CCCCC2	.	.	.
O=C(N[C@H]1CC[C@H](CCNS(=O)(=O)c2ccccc2Cl)O[C@@H]1CO)c1ccccc1	.	18	.
CO[C@H](CN(C)S(=O)(=O)c1cn(C)cn1)[C@H](C)CN(C(=O)Nc1ccc(F)cc1)[C@@H](C)CO	.	.	.
C[C@@H]1CCCCO[C@@H](CN(C)Cc2ccccc2)[C@H](C)CN([C@H](C)CO)C(=O)c2cc(NC(=O)c3ccccc3)ccc2O1	24	/	/
Cc1ccccc1Nc1nc(N)c2ccccc2n1	.	.	/
O=[N+]([O-])c1cccc(S(=O)(=O)N/N=C\c2ccc3c(c2)OCO3)c1	.	20	.
O=C(Nc1ccc(Oc2ccccc2)nc1)C1CCCCN1Cc1cccc(O)c1 (centres undefined)	.	.	.
C[C@@H]1CN([C@H](C)CO)C(=O)c2cc(NS(=O)(=O)c3cccs3)ccc2O[C@@H](C)CCCCO[C@@H]1CN(C)C(=O)NC1CCCCC1	.	.	.
CCc1ccc(CN2CCC(n3nccc3NC(=O)c3ccccc3)CC2)o1	.	.	/
CCC(=O)N1CCC2(CC1)CN(C(=O)CN1CCOCC1)[C@H](CO)c1[nH]c3cc(OC)ccc3c12	40	.	.
C[C@H]1CN([C@@H](C)CO)C(=O)c2cc(C#CCN(C)C)cnc2O[C@H]1CN(C)S(=O)(=O)c1ccccc1	.	63	.
CCOc1ccc(C(C)NC(=O)Nc2ccc(F)cc2F)cc1 (centres undefined)	.	.	.
